Test results as given in ChEMBL document CHEMBL1124486, “Antimalarial activity of new water-soluble dihydroartemisinin derivatives. 2. Stereospecificity of the ether side chain” (J Med Chem, 1989).
In brackets after ≈: the same amount, converted by molar mass.

Experiments:
Plasmodium berghei [1] = test: Cures in Plasmodium berghei infected mice (Mus musculus) after 3 days at 80 mg/kg; […]; assay type: functional
Plasmodium falciparum [2] = test: In vitro antimalarial activity against Plasmodium falciparum W-2 Indochina; assay type: functional, organism-based
Procedure, shortened: (§1)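 [³H]hypoxanthine uptake assay. Compound was dissolved in DMSO and 70% ethanol, diluted in RPMI 1640 with 10% human plasma, then tested over (1.56-100) × 10⁻⁹ M. Parasites (0.5% parasitemia, 1% hematocrit) were incubated 24 h with compound, then [³H]hypoxanthine was added and incubation continued 18 h. Cells were harvested and counted by scintillation. IC50 came from nonlinear regression of concentration-response data.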

Plasmodium berghei [3] = test: Increased mean survival time (>12-14 days) in Plasmodium berghei infected mice (Mus musculus) after 3 days at 80 mg/kg; active in 1 of 5; assay type: functional
Plasmodium berghei [4] = test: Cures in Plasmodium berghei infected mice (Mus musculus) after 3 days at 80 mg/kg; cured 2 of 5; assay type: functional
Plasmodium berghei [5] = test: Cures in Plasmodium berghei infected mice (Mus musculus) after 3 days at 160 mg/kg; cured 1 of 5; assay type: functional
Plasmodium berghei [6] = test: Cures in Plasmodium berghei infected mice (Mus musculus) after 3 days at 640 mg/kg; cured 4 of 5; assay type: functional
Plasmodium berghei [7] = test: Increase in mean survival time (>12-14 days) in Plasmodium berghei infected mice (Mus musculus) after 3 days at 80 mg/kg; active in 1 of 5; assay type: functional
Plasmodium falciparum [8] = test: In vitro antimalarial activity against Plasmodium falciparum D6 (Sierra Leone); assay type: functional, organism-based; procedure, shortened: as §1
Plasmodium berghei [9] = test: Cures in Plasmodium berghei infected mice (Mus musculus) after 3 days at 20 mg/kg; cured 0 of 5; assay type: functional
Plasmodium berghei [10] = test: Increased mean survival time (>12-14 days) in Plasmodium berghei infected mice (Mus musculus) after 3days at 20 mg/kg; active in 2 of 5; assay type: functional
Plasmodium berghei [11] = test: Cures in Plasmodium berghei infected mice (Mus musculus) after 3 days at 640 mg/kg; cured 5 of 5; assay type: functional
Plasmodium berghei [12] = test: Cures in Plasmodium berghei infected mice (Mus musculus) after 3 days at 160 mg/kg; cured 5 of 5; assay type: functional
Plasmodium berghei [13] = test: Increased mean survival time (>12-14 days) in P berghei infected mice (Mus musculus) after 3 days at 80 mg/kg; active in 3 of 5; assay type: functional
Plasmodium berghei [14] = test: Cures in Plasmodium berghei infected mice (Mus musculus) after 3 days at 20 mg/kg; cured 1 of 5; assay type: functional
Plasmodium berghei [15] = test: Increased mean survival time (>12-14 days) in Plasmodium berghei infected mice (Mus musculus) after 3 days at 20 mg/kg; active in 4 of /5; assay type: functional
Plasmodium berghei [16] = test: Cures in Plasmodium berghei infected mice (Mus musculus) after 3 days at 320 mg/kg; cured 5 of 5; assay type: functional
Plasmodium berghei [17] = test: Cures in Plasmodium berghei infected mice (Mus musculus) after 3 days at 80 mg/kg; cured 1 of 5; assay type: functional
Plasmodium berghei [18] = test: Increased mean survival time (>12-14 days) in P berghei infected mice (Mus musculus) after 3 days at 80 mg/kg; active in 5 of 5; assay type: functional
Plasmodium berghei [19] = test: Cures in Plasmodium berghei infected mice (Mus musculus) after 3 days at 80 mg/kg; cured 0 of 5; assay type: functional
Plasmodium berghei [20] = test: Cures in Plasmodium berghei infected mice (Mus musculus) after 3 days at 320 mg/kg; cured 3 of 5; assay type: functional

Compound `CC1=CO[C@@H]2O[C@]3(C)CC[C@H]4[C@H](C)CC[C@@H]1[C@@]24OO3` [ANHYDRODIHYDROARTEMISININ] has a No. of mice survived (Plasmodium berghei [1]) of 2, an IC50 (Plasmodium falciparum [2]) of 0.43 ng/mL (≈ 1.61 nM) and a No. of mice survived (Plasmodium berghei [3]) of 1. For the same compound, the No. of mice cured (Plasmodium berghei [4]) was 2, the “No. of mice cured” value (Plasmodium berghei [5]) was 1 and the “No. of mice cured” value (Plasmodium berghei [6]) was 4. The No. of mice survived (Plasmodium berghei [7]) was 1 and the IC50 (Plasmodium falciparum [8]) was 0.83 ng/mL (≈ 3.12 nM).
`C[C@H]1[C@@H](OC[C@@H](C)C(=O)O)O[C@@H]2O[C@@]3(C)CC[C@H]4[C@H](C)CC[C@@H]1[C@@]24OO3` gave an IC50 (Plasmodium falciparum [2]) of 5.32 ng/mL (≈ 14.4 nM) and an IC50 (Plasmodium falciparum [8]) of 22.2 ng/mL (≈ 60 nM).
`C[C@@H]1CC[C@H]2[C@@H](C)C(=O)O[C@@H]3O[C@@]4(C)CC[C@@H]1[C@]32OO4` [ARTEMISININ] was tested, and the “No. of mice cured” value (Plasmodium berghei [9]) was 0, the “No. of mice survived” value (Plasmodium berghei [10]) was 2 and the IC50 (Plasmodium falciparum [2]) was 2.6 ng/mL (≈ 9.21 nM). The “No. of mice cured” value (Plasmodium berghei [4]) was 2, the “No. of mice cured” value (Plasmodium berghei [11]) was 5 and the “No. of mice cured” value (Plasmodium berghei [12]) was 5. The “No. of mice survived” value (Plasmodium berghei [13]) was 3 and the IC50 (Plasmodium falciparum [8]) was 2.35 ng/mL (≈ 8.32 nM).
For `COC(=O)C[C@H](C)O[C@H]1O[C@@H]2O[C@@]3(C)CC[C@H]4[C@H](C)CC[C@@H]([C@H]1C)[C@@]24OO3`, the “No. of mice cured” value (Plasmodium berghei [1]) was 5, the “No. of mice cured” value (Plasmodium berghei [14]) was 1 and the IC50 (Plasmodium falciparum [2]) was 0.48 ng/mL (≈ 1.25 nM). The “No. of mice survived” value (Plasmodium berghei [15]) was 4, the “No. of mice cured” value (Plasmodium berghei [16]) was 5 and the IC50 (Plasmodium falciparum [8]) was 1.91 ng/mL (≈ 4.97 nM).
`COC(=O)[C@@H](C)CO[C@H]1O[C@@H]2O[C@@]3(C)CC[C@H]4[C@H](C)CC[C@@H]([C@H]1C)[C@@]24OO3` was tested, and the IC50 (Plasmodium falciparum [2]) was 0.015 ng/mL (≈ 0.039 nM) and the IC50 (Plasmodium falciparum [8]) was 0.36 ng/mL (≈ 0.936 nM).
`C[C@H]1[C@@H](O[C@H](C)CC(=O)O)O[C@@H]2O[C@@]3(C)CC[C@H]4[C@H](C)CC[C@@H]1[C@@]24OO3` was tested, and the IC50 (Plasmodium falciparum [2]) was 4.42 ng/mL (≈ 11.9 nM) and the IC50 (Plasmodium falciparum [8]) was 36.5 ng/mL (≈ 98.4 nM).
`C[C@H]1[C@@H](O[C@@H](C)CC(=O)O)O[C@@H]2O[C@@]3(C)CC[C@H]4[C@H](C)CC[C@@H]1[C@@]24OO3` gave an IC50 (Plasmodium falciparum [2]) of 7.43 ng/mL (≈ 20.1 nM) and an IC50 (Plasmodium falciparum [8]) of 15 ng/mL (≈ 40.6 nM).
For `COC(=O)[C@H](C)CO[C@H]1O[C@@H]2O[C@@]3(C)CC[C@H]4[C@H](C)CC[C@@H]([C@H]1C)[C@@]24OO3`, the “No. of mice cured” value (Plasmodium berghei [9]) was 0, the “No. of mice survived” value (Plasmodium berghei [10]) was 2 and the IC50 (Plasmodium falciparum [2]) was 0.057 ng/mL (≈ 0.148 nM). For the same compound, the “No. of mice cured” value (Plasmodium berghei [17]) was 1, the “No. of mice cured” value (Plasmodium berghei [16]) was 5 and the “No. of mice survived” value (Plasmodium berghei [13]) was 3. For the same compound, the IC50 (Plasmodium falciparum [8]) was 2.15 ng/mL (≈ 5.59 nM).
`C[C@H]1[C@@H](OC[C@H](C)C(=O)O)O[C@@H]2O[C@@]3(C)CC[C@H]4[C@H](C)CC[C@@H]1[C@@]24OO3` gave an IC50 (Plasmodium falciparum [2]) of 8.33 ng/mL (≈ 22.5 nM) and an IC50 (Plasmodium falciparum [8]) of 28.7 ng/mL (≈ 77.5 nM).
In the case of `C[C@H]1[C@@H](OCC23CC4CC(CC(C4)C2)C3)O[C@@H]2O[C@@]3(C)CC[C@H]4[C@H](C)CC[C@@H]1[C@@]24OO3`, the “No. of mice cured” value (Plasmodium berghei [9]) is reported as 0, the IC50 (Plasmodium falciparum [2]) is reported as 2.11 ng/mL (≈ 4.88 nM) and the “No. of mice survived” value (Plasmodium berghei [18]) is reported as 5. For the same compound, the “No. of mice cured” value (Plasmodium berghei [19]) was 0, the “No. of mice cured” value (Plasmodium berghei [20]) was 3 and the IC50 (Plasmodium falciparum [8]) was 2.7 ng/mL (≈ 6.24 nM).
`COC(=O)C[C@@H](C)O[C@H]1O[C@@H]2O[C@@]3(C)CC[C@H]4[C@H](C)CC[C@@H]([C@H]1C)[C@@]24OO3` showed an IC50 (Plasmodium falciparum [2]) of 0.071 ng/mL (≈ 0.185 nM) and an IC50 (Plasmodium falciparum [8]) of 0.44 ng/mL (≈ 1.14 nM).
For `C=C[C@H]1CN2CC[C@H]1C[C@H]2[C@H](O)c1ccnc2ccc(OC)cc12` [QUININE], the IC50 (Plasmodium falciparum [2]) was 59 ng/mL (≈ 182 nM) and the IC50 (Plasmodium falciparum [8]) was 3.61 ng/mL (≈ 11.1 nM).
